Assay results from different studies.
Compare with care: the assays were run in different laboratories.
Target: Mitogen-activated protein kinase 3 (MAPK3, Homo sapiens, UniProt P27361)

`C=CC(=O)N1CCC[C@@H](n2nc(-c3ccc(Oc4ccccc4)cc3)c3c(N)ncnc32)C1` has an inhibition of 3% (enzyme activity; inhibitor; 1 µM).
For `N#Cc1ccc(NC(=O)Nc2ccccc2)cc1`, the remaining binding was 100% (cell-free assay; competition with immobilised ligand; 25 µM).
The remaining signal of `C[C@H]1CC[C@H](n2c3cnccc3c3cnc(Nc4ccc5c(n4)CCN(C(=O)CO)C5)nc32)CC1` is reported as 100% (cell-free assay; 1 µM).
`c1ccc(-c2ccc3c(c2)NC(C2Nc4cc(-c5ccccc5)ccc4O2)O3)cc1` (stereo not shown) has an inhibition of 54.7% (enzyme activity; inhibitor; ADP detection; 10 µM).
With `C#Cc1cc(-c2cc(Nc3nc(N[C@@H](C)c4ccc(F)cn4)ncc3Cl)n[nH]2)ccc1C=O` the inhibition was 5.48% (enzyme activity; inhibitor; 0.2 µM).
`Cc1cc(O)c(-c2ccc([C@@H](C)CN(C)C)cc2)c2c1[nH]c(=O)c1sccc12` has an inhibition of 15.1% (enzyme activity; inhibitor; 0.1 µM).
`O=C(O)CCC(=O)OCCN(Cc1ccc(Oc2ccc([N+](=O)[O-])cc2)cc1)C(=O)C(Cl)Cl` gave an inhibition of 49.3% (enzyme activity; inhibitor; ADP detection; 10 µM).
The remaining binding of `Cc1ccc(NC(=O)c2ccnc(C(F)(F)F)c2)cc1-c1cc(OCCO)nc(N2CCOCC2)c1` is reported as 100% (binding; 1 µM).
`CC#CC(=O)N1CCC[C@H]1c1nc(-c2ccc(C(=O)Nc3ccccn3)cc2)c2c(N)nccn12` gave an inhibition of 12% (enzyme activity; inhibitor; 1 µM).
`CCCCC(=O)Nc1ccc(-c2ccc3ncn(CCC)c(=O)c3c2)cn1` gave a remaining binding of 97% (binding; competition with immobilised ligand; 0.5 µM).
